“And” between values parts separate entries of the source, which are not always exact repeats. Identical values can stand only once. Marks after values point to notes of the source that are not given here.
Legend:
[1] = system: Japanese patients with select advanced hematologic malignancies; assay: Safety: adverse events and dose-limiting toxicities, phase I trial of glasdegib; format: in vivo
Method in brief: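 Once-daily oral dosing at 25, 50 or 100 mg followed a 3 + 3 design. AEs, serious AEs and laboratory tests were monitored until 28 days after the last dose or until drug-related toxicities resolved, graded by NCI CTCAE v4.0. DLT window: Day −5 to Cycle 1 Day 28. DLTs: grade ≥3 nonhematologic toxicity; myelosuppression lasting ≥42 days; grade ≥3 QTc prolongation (≥501 ms).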

[2] = Plasma pharmacokinetics after single and multiple oral doses; format: in vivo, Japanese patients; details: for half-life / AUC(0-inf) / Tmax / Vd/F: human, plasma; for C trough: multiple dose, Cycle 1/Day 21; for C trough / CL/F: geometric mean (geometric %CV); for CL/F: single dose
Method in brief: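 Dosing was oral, once daily, at 25, 50 or 100 mg (3 + 3 design), with a single lead-in dose on Day −5. Serial blood was drawn on Day −5 and on Cycle 1 Days 1, 8, 15 and 21, then on Day 1 of later cycles. Plasma drug was assayed by a validated method (LLOQ 3.00 ng/mL). Cmax, Tmax and AUC came from noncompartmental analysis.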

[3] = system: GLI1 expression; assay: GLI1 expression in normal skin biopsies; format: in vivo, Japanese patients; details: for Downregulation of GLI1 expression from skin biopsies: steady state (Cycle 1 Day 21 vs screening)
Method in brief: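 Adults with advanced hematologic malignancies received once-daily oral test compound at 25, 50 or 100 mg in 28-day cycles, after a single lead-in dose on Day −5. Normal skin biopsies were taken at screening and on Cycle 1 Day 21. Expression of Hh pathway-regulated genes was measured relative to baseline, matched to PK sampling where possible, and summarised graphically and descriptively.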

[4] = system: select advanced hematologic malignancies; assay: Preliminary clinical activity by disease-specific response criteria; format: in vivo, Japanese patients
Method in brief: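 Patients aged ≥20 years had refractory, resistant or intolerant MDS, MF, CMML, CML or AML. They took oral test compound once daily at 25, 50 or 100 mg in 28-day cycles, after a lead-in dose on Day −5. Response was judged by disease-specific criteria and summarised with descriptive statistics.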

[5] = system: hematologic malignancies; details: cited from earlier work
[6] = 5–600 mg dose range; cited from earlier work
[7] = system: solid tumors; details: glasdegib monotherapy; cited from earlier work
[8] = system: GLI1 expression; details: advanced solid tumors; 80–640 mg; cited from earlier work
[9] = system: SMO; details: preclinical studies; cited from earlier work
[10] = system: leukemic stem cell (LSC) burden in xenograft models; details: cited from earlier work
[11] = system: patients with select advanced myeloid malignancies and solid tumors; details: phase I dose-escalation study, United States and Italy; cited from earlier work

For `CN1CC[C@@H](NC(=O)Nc2ccc(C#N)cc2)C[C@@H]1c1nc2ccccc2[nH]1` [glasdegib], the “Permanent discontinuation of treatment due to AE” value ([1]; 50 mg group) was 3 patients, the “Permanent discontinuation of treatment due to AE” value ([1]; 100 mg group) was 1 patient and the “Severity of treatment-emergent, treatment-related AE” value ([1]; 9 of 13 patients with treatment-related AE) was 1–3 grade. The “Leukopenia, grade 4 treatment-emergent AE” value ([1]; 13 patients, 8%) was 1 n, the “Neutropenia, grade 4 treatment-emergent AE” value ([1]; 13 patients, 8%) was 1 n and the “Reduced platelet count, grade 4 treatment-emergent AE” value ([1]; 13 patients, 8%) was 1 n. The “Thrombocytopenia, grade 4 treatment-emergent AE” value ([1]; 13 patients, 8%) was 1 n, the “Anemia, grade 3 treatment-emergent all-causality AE” value ([1]; 13 patients, 15%) was 2 n and the “Hypokalemia, grade 3 treatment-emergent all-causality AE” value ([1]; 13 patients, 15%) was 2 n. For the same compound, the “Thrombocytopenia, grade 3 treatment-emergent all-causality AE” value ([1]; 13 patients, 15%) was 2 n, the “Treatment temporarily discontinued or dose reduced due to a treatment-related AE” value ([1]; 13 patients, 23%, grade 1 muscle cramp, grade 1 dysgeusia, grade 1–3 pyrexia) was 3 patients and the “First-cycle dose-limiting toxicities (DLT)” value ([1]; 13 patients, 25, 50 and 100 mg q.d., Day −5 to Day 28 of Cycle 1) was “No DLT were observed”. For the same compound, the “Temporary discontinuations for an all-cause AE” value ([1]; 50-mg group) was 1 patient, the “Temporary discontinuations for an all-cause AE” value ([1]; 100-mg group, 23%) was 3 patients and the “Grade 4 or 5 treatment-related adverse events” value ([1]; N = 13) was “No grade 4 or 5 treatment‐related adverse events were reported in this study”. For the same compound, the “Pyrexia, grade 3 treatment-related” value ([1]; N = 13) was “a One patient experienced grade 3 treatment‐related pyrexia”, the “Any adverse event, treatment-emergent all-causality, all grades” value ([1]; N = 13, 25, 50 and 100 mg q.d. oral pooled) was 13 (100.0) n (%) and the “Alopecia, all-causality, all grades” value ([1]; N = 13, all doses pooled) was 4 (30.8) n (%). The “Alopecia, all-causality, ≥Grade 3” value ([1]; N = 13, all doses pooled) was 0 n (%), the “Alopecia, treatment-related, Grade 3” value ([1]; N = 13, all doses pooled) was 0 n (%) and the “Alopecia, treatment-related, all grades” value ([1]; N = 13, all doses pooled) was 4 (30.8) n (%). The “Any adverse event, treatment-emergent all-causality, ≥Grade 3” value ([1]; N = 13, all doses pooled) was 7 (53.8) n (%), the “Any adverse event, treatment-emergent treatment-related, all grades” value ([1]; N = 13, all doses pooled) was 9 n (%) and 9 (69.2) n (%) and the “Any adverse event, treatment-related, Grade 3” value ([1]; N = 13, all doses pooled) was 1 (7.7) ^a n (%). For the same compound, the “Blood creatinine phosphokinase increased, all-causality, all grades” value ([1]; N = 13, all doses pooled) was 3 (23.1) n (%), the “Blood creatinine phosphokinase increased, all-causality, ≥Grade 3” value ([1]; N = 13, all doses pooled) was 0 n (%) and the “Blood creatinine phosphokinase increased, treatment-related, Grade 3” value ([1]; N = 13, all doses pooled) was 0 n (%). The “Blood creatinine phosphokinase increased, treatment-related, all grades” value ([1]; N = 13, all doses pooled) was 3 (23.1) n (%), the “Constipation, all-causality, all grades” value ([1]; N = 13, all doses pooled) was 6 (46.2) n (%) and the “Constipation, all-causality, ≥Grade 3” value ([1]; N = 13, all doses pooled) was 0 n (%). For the same compound, the “Constipation, treatment-related, Grade 3” value ([1]; N = 13, all doses pooled) was 0 n (%), the “Constipation, treatment-related, all grades” value ([1]; N = 13, all doses pooled) was 3 (23.1) n (%) and the “Decreased appetite, all-causality, all grades” value ([1]; N = 13, all doses pooled) was 6 (46.2) n (%). For the same compound, the “Decreased appetite, all-causality, ≥Grade 3” value ([1]; N = 13, all doses pooled) was 0 n (%), the “Decreased appetite, treatment-related, Grade 3” value ([1]; N = 13, all doses pooled) was 0 n (%) and the “Decreased appetite, treatment-related, all grades” value ([1]; N = 13, all doses pooled) was 4 (30.8) n (%). For the same compound, the “Diarrhea, all-causality, all grades” value ([1]; N = 13, all doses pooled) was 3 (23.1) n (%), the “Diarrhea, all-causality, ≥Grade 3” value ([1]; N = 13, all doses pooled) was 0 n (%) and the “Diarrhea, treatment-related, Grade 3” value ([1]; N = 13, all doses pooled) was 0 n (%). The “Diarrhea, treatment-related, all grades” value ([1]; N = 13, all doses pooled) was 3 (23.1) n (%), the “Dysgeusia, all-causality, all grades” value ([1]; N = 13, all doses pooled) was 9 (69.2) n (%) and the “Dysgeusia, all-causality, ≥Grade 3” value ([1]; N = 13, all doses pooled) was 0 n (%). The “Dysgeusia, treatment-related, Grade 3” value ([1]; N = 13, all doses pooled) was 0 n (%), the “Dysgeusia, treatment-related, all grades” value ([1]; N = 13, all doses pooled) was 9 (69.2) n (%) and the “Fatigue, all-causality, all grades” value ([1]; N = 13, all doses pooled) was 3 (23.1) n (%). The “Fatigue, all-causality, ≥Grade 3” value ([1]; N = 13, all doses pooled) was 0 n (%), the “Hypokalemia, all-causality, all grades” value ([1]; N = 13, all doses pooled) was 3 (23.1) n (%) and the “Hypokalemia, all-causality, ≥Grade 3” value ([1]; N = 13, all doses pooled) was 2 (15.4) n (%). For the same compound, the “Muscle spasms, all-causality, all grades” value ([1]; N = 13, all doses pooled) was 6 (46.2) n (%), the “Muscle spasms, all-causality, ≥Grade 3” value ([1]; N = 13, all doses pooled) was 0 n (%) and the “Muscle spasms, treatment-related, Grade 3” value ([1]; N = 13, all doses pooled) was 0 n (%). For the same compound, the “Muscle spasms, treatment-related, all grades” value ([1]; N = 13, all doses pooled) was 5 (38.5) n (%), the “Pyrexia, all-causality, all grades” value ([1]; N = 13, all doses pooled) was 6 (46.2) n (%) and the “Pyrexia, all-causality, ≥Grade 3” value ([1]; N = 13, all doses pooled) was 1 (7.7) n (%). For the same compound, the “Thrombocytopenia, all-causality, all grades” value ([1]; N = 13, all doses pooled) was 3 (23.1) n (%), the “Thrombocytopenia, all-causality, ≥Grade 3” value ([1]; N = 13, all doses pooled) was 3 (23.1) n (%) and the “Weight decreased, all-causality, all grades” value ([1]; N = 13, all doses pooled) was 3 (23.1) n (%). The “Weight decreased, all-causality, ≥Grade 3” value ([1]; N = 13, all doses pooled) was 0 n (%), the “Overall safety and tolerability” value ([1]; dose levels tested (25–100 mg)) was “safe and well tolerated” and the Maximum tolerated dose ([1]; doses up to 100 mg q.d.) was “not reached”. The “Dose proportionality of maximum plasma concentration and exposure” value ([2]; 25–100 mg) was “broadly dose‐proportional”, the half-life ([2]; oral) was 1240 ± 462 min and the AUC(0-inf) ([2]; po, 25 mg) was 3350 ng·h/mL. The Tmax ([2]; po, 25 mg) was 2 h, the Vd/F ([2]; po, 25 mg) was 165 L and the half-life ([2]; po, 25 mg) was 918 min. The AUC(0-inf) ([2]; po, 50 mg) was 9590 ng·h/mL, the Tmax ([2]; po, 50 mg) was 4 h and the Vd/F ([2]; po, 50 mg) was 225 L. For the same compound, the half-life ([2]; po, 50 mg) was 1820 min, the AUC(0-inf) ([2]; po, 100 mg) was 13100 ng·h/mL and the Tmax ([2]; po, 100 mg) was 2 h. For the same compound, the Vd/F ([2]; po, 100 mg) was 184 L, the half-life ([2]; po, 100 mg) was 1030 min and the C trough ([2]; 50 mg q.d.) was 240 (37) ng/mL. The C trough ([2]; 100 mg q.d.) was 343 (35) ng/mL, the CL/F ([2]; 25 mg oral) was 7.47 (68) L/h and the CL/F ([2]; 50 mg oral) was 5.22 (64) L/h. The CL/F ([2]; 100 mg oral) was 7.63 (20) L/h, the “Downregulation of GLI1 expression from skin biopsies” value ([3]; 50 mg group) was > 80% and the “Downregulation of GLI1 expression from skin biopsies” value ([3]; 100 mg group) was > 80%. The “Marked downregulation of GLI1 expression from skin biopsies” value ([3]; steady state, 25-mg group) was “not observed”, the “AML patients achieving stable disease” value ([4]; 25 mg) was 1 patients and the “MDS patients achieving stable disease” value ([4]; 25 mg) was 1. For the same compound, the “AML patients achieving stable disease” value ([4]; 50 mg) was 1 patients, the “MDS patients achieving stable disease” value ([4]; 100 mg) was 1 and the “AML patients achieving stable disease” value ([4]; 100-mg group) was 2 patients. For the same compound, the “AML patients with morphological complete remission as best response” value ([4]; 100-mg group, 8% of 13) was 1 patient, the “AML patients achieving stable disease” value ([4]; all dose groups, 31%) was “Four” and the “Patients with some suggestion of clinical activity” value ([5]; European and American patients with hematologic malignancies) was 23 of 47. For the same compound, the “Patients with preliminary clinical activity” value ([5]; phase I dose-escalation study, United States and Italy) was “approximately half”, the “Dose proportionality of pharmacokinetics” value [6] was “dose‐proportional” and the “Patients with prolonged (≥6 months) stabilization of disease” value [7] was 13%. The “Patients with stable disease” value [7] was 35%, the “Downregulation of GLI1 expression in surrogate tissue” value [8] was > 80% and the “Inhibition of SMO in vitro” value [9] was “inhibited SMO in vitro”. The “Antitumor activity in vivo” value ([10]; preclinical studies) was “significant antitumor activity”, the “Leukemic stem cell (LSC) burden” value ([10]; xenograft models) was “significant reduction” and the Tolerability [11] was “well tolerated”.
